ChEMBL document CHEMBL4196130, “3-(2-Carboxyethyl)indole-2-carboxylic Acid Derivatives: Structural Requirements and Properties of Potent Agonists of the Orphan G Protein-Coupled Receptor GPR17” (J Med Chem, 2018)
The source made the active and inactive calls. No cut-off for these calls is given here.

How the values were obtained:
[1] = target: T1, Uracil nucleotide/cysteinyl leukotriene receptor (Homo sapiens, UniProt Q13304); test: Agonist activity at human GPR17 expressed in human 1321N1 cells assessed as induction of calcium mobilization at >30 uM after 1 hr by Oregon Green BAPTA-1/AM dye-based fluorescence assay relative to control; assay type: functional, cell-based
[2] = target: T1, Uracil nucleotide/cysteinyl leukotriene receptor; test: Agonist activity at human GPR17 expressed in human 1321N1 cells assessed as induction of calcium mobilization after 1 hr by Oregon Green BAPTA-1/AM dye-based fluorescence assay; assay type: functional, cell-based
Procedure, shortened: (§1)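 Stably transfected 1321N1 astrocytoma cells were trypsin/EDTA-harvested, held 45 min at 37°C, then loaded 1 h at 25°C in KRH buffer pH 7.4 with 3 µM Oregon Green BAPTA-1/AM and 1% Pluronic F127, washed, and plated at ~16,000 cells/well. Fluorescence was read at 520 nm for 30 s after compound injection. Efficacy was expressed relative to the maximum given by 10 µM MDL 29,951. EC50 came from concentration-response curves, run for compounds exceeding 50% stimulation at 10 µM. At least three independent experiments, each in duplicate.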

[3] = target: T1, Uracil nucleotide/cysteinyl leukotriene receptor; test: Agonist activity at human GPR17 expressed in human 1321N1 cells assessed as induction of calcium mobilization after 1 hr by Oregon Green BAPTA-1/AM dye-based fluorescence assay relative to MDL 29,951; assay type: functional, cell-based; procedure, shortened: as §1
[4] = target: T1, Uracil nucleotide/cysteinyl leukotriene receptor; test: Antagonist activity at human GPR17 expressed in human 1321N1 cells assessed as inhibition of MDL 29,951-induced calcium mobilization after 1 hr by Oregon Green BAPTA-1/AM dye-based fluorescence assay; assay type: functional, cell-based
Procedure, shortened: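 Oregon Green BAPTA-1/AM calcium assay in hGPR17-1321N1 cells (1 h dye loading at 25°C in KRH buffer pH 7.4). Full inhibition curves were run for potent antagonists. Fluorescence was read at 520 nm.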

[5] = target: T1, Uracil nucleotide/cysteinyl leukotriene receptor; test: Agonist activity at human GPR17 expressed in human 1321N1 cells assessed as induction of calcium mobilization at >100 uM after 1 hr by Oregon Green BAPTA-1/AM dye-based fluorescence assay relative to control; assay type: functional, cell-based
P2Y purinoceptor 2 = P2Y purinoceptor 2 (Homo sapiens, UniProt P41231); test: Agonist activity at human P2Y2 receptor transfected in human 1321N1 cells assessed as induction of calcium mobilization after 30 mins in presence of UTP by fluo-4 dye based assay; assay type: functional, cell-based
Procedure, shortened: (§2)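 Calcium mobilization was measured in 1321N1 astrocytoma cells stably transfected with human P2Y1, P2Y2, P2Y4 or P2Y6 receptors, read on a Flexstation III microplate reader.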

[6] = target: T2, P2Y purinoceptor 14 (Homo sapiens) (UniProt Q15391); test: Agonist activity at human P2Y14 receptor transfected in CHO cells assessed as induction of beta-arrestin translocation; assay type: functional, cell-based
T2 sequence (whole entry): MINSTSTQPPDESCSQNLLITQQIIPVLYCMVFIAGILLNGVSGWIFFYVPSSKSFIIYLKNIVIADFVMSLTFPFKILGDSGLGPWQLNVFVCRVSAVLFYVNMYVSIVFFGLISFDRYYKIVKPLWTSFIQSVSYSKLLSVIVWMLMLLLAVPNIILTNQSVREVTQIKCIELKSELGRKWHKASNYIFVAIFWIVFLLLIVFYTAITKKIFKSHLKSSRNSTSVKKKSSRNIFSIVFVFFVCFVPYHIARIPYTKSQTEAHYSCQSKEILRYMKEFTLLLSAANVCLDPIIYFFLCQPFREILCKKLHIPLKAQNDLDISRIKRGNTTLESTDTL
Procedure, shortened: (§3)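 β-Arrestin translocation assays were run in CHO cells stably transfected with human P2Y12 or P2Y14 receptors.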

[7] = target: P2Y purinoceptor 4 (Homo sapiens) (UniProt P51582); test: Agonist activity at human P2Y4 receptor transfected in human 1321N1 cells assessed as induction of calcium mobilization after 30 mins in presence of UTP by fluo-4 dye based assay; assay type: functional, cell-based; procedure, shortened: as §2
[8] = target: P2Y purinoceptor 12 (Homo sapiens) (UniProt Q9H244); test: Agonist activity at human P2Y12 receptor transfected in CHO cells assessed as induction of beta-arrestin translocation; assay type: functional, cell-based; procedure, shortened: as §3
[9] = target: P2Y purinoceptor 1 (Homo sapiens) (UniProt P47900); test: Agonist activity at human P2Y1 receptor transfected in human 1321N1 cells assessed as induction of calcium mobilization after 30 mins in presence of ADP by fluo-4 dye based assay; assay type: functional, cell-based; procedure, shortened: as §2
[10] = target: P2Y purinoceptor 6 (Homo sapiens) (UniProt Q15077); test: Agonist activity at human P2Y6 receptor transfected in human 1321N1 cells assessed as induction of calcium mobilization after 30 mins in presence of UDP by fluo-4 dye based assay; assay type: functional, cell-based; procedure, shortened: as §2
[11] = target: T1, Uracil nucleotide/cysteinyl leukotriene receptor; test: Antagonist activity at human GPR17 expressed in human 1321N1 cells assessed as inhibition of MDL 29,951-induced calcium mobilization at 30 uM after 1 hr by Oregon Green BAPTA-1/AM dye-based fluorescence assay relative to control

T1 sequence (Q13304 whole entry): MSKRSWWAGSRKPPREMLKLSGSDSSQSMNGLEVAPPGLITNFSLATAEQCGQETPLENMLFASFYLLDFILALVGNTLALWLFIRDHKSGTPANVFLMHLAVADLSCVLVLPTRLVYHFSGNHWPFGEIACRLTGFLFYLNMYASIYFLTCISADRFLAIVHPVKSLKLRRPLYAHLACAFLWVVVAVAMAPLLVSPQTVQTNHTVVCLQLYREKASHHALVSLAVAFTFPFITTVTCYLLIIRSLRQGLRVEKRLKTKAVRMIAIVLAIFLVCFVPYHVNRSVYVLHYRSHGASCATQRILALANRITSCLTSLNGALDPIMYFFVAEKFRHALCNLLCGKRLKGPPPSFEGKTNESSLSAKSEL
P2Y purinoceptor 12 (Homo sapiens), sequence (Q9H244 whole entry): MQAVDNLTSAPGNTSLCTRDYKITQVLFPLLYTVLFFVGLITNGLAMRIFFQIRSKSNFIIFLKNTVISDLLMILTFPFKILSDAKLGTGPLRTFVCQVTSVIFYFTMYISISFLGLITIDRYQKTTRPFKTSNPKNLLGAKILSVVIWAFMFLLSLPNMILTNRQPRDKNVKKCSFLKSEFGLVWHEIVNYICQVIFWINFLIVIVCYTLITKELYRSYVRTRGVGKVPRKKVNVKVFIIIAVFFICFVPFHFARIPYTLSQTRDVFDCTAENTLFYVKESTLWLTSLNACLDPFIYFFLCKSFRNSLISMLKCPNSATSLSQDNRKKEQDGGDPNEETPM
P2Y purinoceptor 4 (Homo sapiens), sequence (P51582 whole entry): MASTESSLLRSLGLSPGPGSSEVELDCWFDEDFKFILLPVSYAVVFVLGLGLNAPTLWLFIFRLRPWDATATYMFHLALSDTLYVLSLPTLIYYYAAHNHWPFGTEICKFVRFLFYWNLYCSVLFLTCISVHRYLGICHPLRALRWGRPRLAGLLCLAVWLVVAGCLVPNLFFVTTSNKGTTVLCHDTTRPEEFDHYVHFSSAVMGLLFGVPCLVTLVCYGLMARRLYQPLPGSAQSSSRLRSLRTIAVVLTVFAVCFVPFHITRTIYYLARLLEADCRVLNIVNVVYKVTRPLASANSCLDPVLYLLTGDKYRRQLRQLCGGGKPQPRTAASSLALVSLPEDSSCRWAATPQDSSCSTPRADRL
P2Y purinoceptor 6 (Homo sapiens), sequence (Q15077 whole entry): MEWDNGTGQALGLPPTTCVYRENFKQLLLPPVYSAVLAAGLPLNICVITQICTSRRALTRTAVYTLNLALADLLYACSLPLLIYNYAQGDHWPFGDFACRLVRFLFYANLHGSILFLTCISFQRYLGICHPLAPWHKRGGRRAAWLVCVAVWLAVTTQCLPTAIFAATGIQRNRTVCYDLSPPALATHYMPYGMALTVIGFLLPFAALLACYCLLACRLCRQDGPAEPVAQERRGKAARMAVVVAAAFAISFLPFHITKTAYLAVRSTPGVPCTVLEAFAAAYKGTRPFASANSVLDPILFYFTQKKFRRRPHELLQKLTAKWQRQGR
P2Y purinoceptor 1 (Homo sapiens), sequence (P47900 whole entry): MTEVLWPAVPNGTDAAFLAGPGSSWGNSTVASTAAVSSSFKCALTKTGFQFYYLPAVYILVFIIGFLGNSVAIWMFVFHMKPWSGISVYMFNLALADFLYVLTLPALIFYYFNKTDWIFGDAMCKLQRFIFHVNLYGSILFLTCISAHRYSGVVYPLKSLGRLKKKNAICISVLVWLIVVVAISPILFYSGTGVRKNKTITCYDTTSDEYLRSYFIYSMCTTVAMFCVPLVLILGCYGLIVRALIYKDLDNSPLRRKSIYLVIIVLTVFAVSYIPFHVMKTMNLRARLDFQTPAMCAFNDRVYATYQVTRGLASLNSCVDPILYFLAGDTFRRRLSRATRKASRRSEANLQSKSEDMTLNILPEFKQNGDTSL
P2Y purinoceptor 2, sequence (P41231 whole entry): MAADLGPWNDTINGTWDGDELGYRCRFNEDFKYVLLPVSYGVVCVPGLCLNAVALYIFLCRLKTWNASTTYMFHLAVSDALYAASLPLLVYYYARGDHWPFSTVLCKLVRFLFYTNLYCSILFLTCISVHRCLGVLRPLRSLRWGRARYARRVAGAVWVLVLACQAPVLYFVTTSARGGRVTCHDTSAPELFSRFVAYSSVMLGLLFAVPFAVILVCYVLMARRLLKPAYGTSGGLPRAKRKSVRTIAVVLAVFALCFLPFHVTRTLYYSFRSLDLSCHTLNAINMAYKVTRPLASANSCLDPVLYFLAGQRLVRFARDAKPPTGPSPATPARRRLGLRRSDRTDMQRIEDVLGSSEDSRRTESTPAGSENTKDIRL

| Compound | Activity [1] [%] | EC50 [2] [µM] | Emax [3] [%] | other results |
| --- | --- | --- | --- | --- |
| O=C(O)CCc1c(C(=O)O)[nH]c2cc(F)ccc12 |  | ≥ 10 |  |  |
| COc1ccc2[nH]c(C(=O)O)c(CCC(=O)O)c2c1 | 5 | > 30 |  |  |
| O=C(O)CCc1c(C(=O)O)[nH]c2cc(Cl)c(Cl)cc12 | 11 | > 30 |  |  |
| O=C(O)CCc1c(C(=O)O)[nH]c2cc(Cc3ccccc3)ccc12 |  | 4.98 | 80 |  |
| O=C(O)CCc1c(C(=O)O)[nH]c2cccc(-c3ccccc3)c12 |  | > 100 |  | Activity [5]: 3% |
| O=C(O)CCc1c(C(=O)O)[nH]c2cc(I)cc(F)c12 |  | 0.0321 | 122 | Activity (P2Y purinoceptor 2): inactive; Activity [6]: inactive; Activity [7]: inactive; Activity [8]: inactive; Activity [9]: inactive; Activity [10]: inactive |
| O=C(O)CCc1c(C(=O)O)[nH]c2cc(Br)cc(F)c12 |  | 0.0279 | 102 | Activity (P2Y purinoceptor 2): inactive; Activity [6]: inactive; Activity [7]: inactive; Activity [8]: inactive; Activity [9]: inactive; Activity [10]: inactive |
| CN(C)CCc1c[nH]c2ccc(Cn3cncn3)cc12 [RIZATRIPTAN] | 0 |  |  | IC50 [4]: > 30 µM; inhibition [11]: 27% |
| CC(C)c1ccc2[nH]c(C(=O)O)c(CCC(=O)O)c2c1 | 6 | > 30 |  |  |
| O=C(O)CCc1c(C(=O)O)[nH]c2c(F)c(-c3ccco3)ccc12 |  | 14.4 | 57 |  |
| O=C(O)CCc1c(C(=O)O)[nH]c2cc(Oc3ccccc3)ccc12 |  | 0.27 | 100 |  |
| O=C(O)CCc1c(C(=O)O)[nH]c2c(F)c(-c3ccccc3)ccc12 |  | 3.01 | 65 |  |
| O=C(O)CCc1c(C(=O)O)[nH]c2cc(-c3ccc(F)cc3)cc(Cl)c12 |  | 0.423 | 92 |  |
| Cc1cc(C)c2c(CCC(=O)O)c(C(=O)O)[nH]c2c1 |  | 15.1 | 76 |  |

Further lines, with some results ahead:

| Activity [1] [%] | EC50 [2] [µM] | Emax [3] [%] | Compound | other results |
| --- | --- | --- | --- | --- |
| 16 | > 30 |  | O=C(O)CCc1c(C(=O)O)[nH]c2c(Cl)cc(Cl)c(Cl)c12 |  |
|  | 1.68 | 41 | O=C(O)CCc1c[nH]c2cc(Cl)cc(Cl)c12 |  |
|  | > 100 |  | COc1ccc2c(CCC(=O)O)c(C(=O)O)[nH]c2c1 | IC50 [4]: 8.4 µM; Activity [5]: 35% |
|  | 0.103 | 98 | CCCCCOc1cc(Cl)c2c(CCC(=O)O)c(C(=O)O)[nH]c2c1 |  |
| 0 | > 30 |  | O=C(O)CCc1c(C(=O)O)[nH]c2c1ccc1ccccc12 |  |
|  | 4.02 | 48 | O=C(O)CCc1c(C(=O)O)[nH]c2cc(-c3ccc(F)cc3)ccc12 |  |
|  | 4.13 | 74 | O=C(O)CCc1c(C(=O)O)[nH]c2cc(-c3ccco3)ccc12 |  |
|  | 7.9 | 87 | O=C(O)CCc1c(C(=O)O)[nH]c2c(F)c(Cl)ccc12 |  |
|  | 4.83 | 98 | O=C(O)CCc1c(C(=O)O)[nH]c2c(F)c(Br)ccc12 |  |
| 8 | > 30 |  | O=C(O)CCc1c(C(=O)O)[nH]c2ccccc12 |  |
| 22 | > 30 |  | O=C(O)/C=C/c1c(C(=O)O)[nH]c2cc(Cl)cc(Cl)c12 |  |
